We go through 23 compounds from ChEMBL document CHEMBL3862000, “Tetrahydroindazole derivatives as potent and peripherally selective cannabinoid-1 (CB1) receptor inverse agonists” (Bioorg Med Chem Lett, 2016).

Data set [1] in a line: Ratio of drug level in C57bl/6j mouse brain to plasma at 20 mg/kg, po. It counts as ADME, organism-based. As to conditions: read-out: BPR. In outline: (§1)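 Male mice dosed orally. Plasma taken by retro-orbital bleed at 1 h and 2 h or 1 h and 4 h. Whole brain minus cerebellum removed at 2 h or 4 h, weighed wet, frozen, then homogenized in saline. Compound measured by LC/MS; LOQ 5 ng/ml. B/P ratio is brain over plasma concentration.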

Data set [2] in a line: Drug uptake in C57bl/6j mouse plasma at 20 mg/kg, po measured at 2 hrs post dose by LC/MS analysis. It counts as ADME, organism-based. In short, it runs like this: as §1
For another data set, the target named is Cannabinoid receptor 2 (Homo sapiens, UniProt P34972). The data set can be described thus: Inverse agonist activity at human cannabinoid receptor 2 expressed in HEK293 cells assessed as increase in forskolin-induced cAMP production preincubated with cells followed by forskolin stimulation measured after 30 mins in presence of D2-labeled cAMP and Eu3+-TBP-NHS cryptate by HTRF assay. It counts as functional, cell-based. For orientation: cAMP levels reflect the balance of adenylyl cyclase and phosphodiesterase activity.
Chain of Cannabinoid receptor 2 (P34972 whole entry): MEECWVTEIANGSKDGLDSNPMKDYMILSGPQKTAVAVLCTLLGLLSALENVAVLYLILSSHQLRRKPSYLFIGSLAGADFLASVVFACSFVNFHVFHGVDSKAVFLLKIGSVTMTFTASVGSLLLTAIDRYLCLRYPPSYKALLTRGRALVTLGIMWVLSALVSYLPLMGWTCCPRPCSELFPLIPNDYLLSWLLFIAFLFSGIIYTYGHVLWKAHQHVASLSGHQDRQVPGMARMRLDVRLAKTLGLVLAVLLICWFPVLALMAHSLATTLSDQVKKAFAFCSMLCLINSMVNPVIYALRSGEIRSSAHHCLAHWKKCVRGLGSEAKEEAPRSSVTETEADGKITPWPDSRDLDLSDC

The target of the next data set is Cannabinoid receptor 1 (Homo sapiens, UniProt P21554). The data set can be described thus: Inverse agonist activity at human cannabinoid receptor 1 expressed in HEK293 cells assessed as increase in forskolin-induced cAMP production preincubated with cells followed by forskolin stimulation measured after 30 mins in presence of D2-labeled cAMP and Eu3+-TBP-NHS cryptate by HTRF assay. It counts as functional, cell-based.
Chain of Cannabinoid receptor 1 (P21554 whole entry): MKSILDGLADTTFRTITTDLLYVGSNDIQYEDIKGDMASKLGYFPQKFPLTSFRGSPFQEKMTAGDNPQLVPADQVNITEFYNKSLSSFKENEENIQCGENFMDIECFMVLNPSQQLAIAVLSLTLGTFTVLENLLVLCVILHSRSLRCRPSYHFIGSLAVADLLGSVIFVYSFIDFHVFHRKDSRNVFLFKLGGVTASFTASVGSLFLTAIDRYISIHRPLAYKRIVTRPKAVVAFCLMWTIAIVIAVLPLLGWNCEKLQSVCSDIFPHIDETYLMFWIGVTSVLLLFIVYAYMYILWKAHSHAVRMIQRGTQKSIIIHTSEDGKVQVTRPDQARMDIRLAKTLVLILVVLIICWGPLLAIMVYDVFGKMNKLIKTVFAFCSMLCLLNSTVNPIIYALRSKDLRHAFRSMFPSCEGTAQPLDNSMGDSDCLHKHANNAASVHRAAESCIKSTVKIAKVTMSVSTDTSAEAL

The nature of data set [3]: Drug uptake in C57bl/6j mouse brain without cerebellum at 20 mg/kg, po measured at 2 hrs post dose by LC/MS analysis. It counts as ADME, organism-based. The conditions noted are these: for Drug uptake: in vivo, 2 h. In short, it runs like this:
as §1

Data set [4] can be described thus: Drug uptake in C57bl/6j mouse plasma at 20 mg/kg, po measured at 4 hr post dose by LC/MS analysis. It counts as ADME, organism-based. In short, it runs like this: (§2)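 Male C57bl/6j mice given a single oral dose of 20 mg/kg. Plasma drawn by retro-orbital bleed at 1 h and 4 h. Whole brain minus cerebellum taken at 4 h, wet-weighed, frozen, then homogenized in saline. Compound levels in plasma and brain measured by LC/MS (LOQ 5 ng/ml). Brain/plasma ratio taken from the two concentrations.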

The nature of data set [5]: Drug uptake in C57bl/6j mouse brain without cerebellum at 20 mg/kg, po measured at 4 hr post dose by LC/MS analysis. It counts as ADME, organism-based. The conditions noted are these: in vivo. In outline: as §2
Data set [6] in a line: Drug uptake in diet-induced obese mouse brain at 30 mg/kg, po qd for 3 weeks measured 2 hrs post last dose on day 23. It counts as ADME, organism-based. The conditions noted are these: in vivo. In short, it runs like this:
(§3)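 Dosing ran daily, oral, in 10% PEG400 + 10% solutol at 5 mL/kg, […], run alongside the efficacy study. Plasma and brain compound levels measured 2 h after the last dose; B/P ratio is brain over plasma concentration.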

Data set [7] can be described thus: Drug uptake in diet-induced obese mouse plasma at 30 mg/kg, po qd for 3 weeks measured 2 hrs post last dose on day 23. It counts as ADME, organism-based. In short, it runs like this:
as §3

Data set [8] has as its system Mus musculus. Nature of the data set: Antiobesity activity in diet-induced obese mouse model assessed as fasting plasma glucose AUC (0 to 120 mins) at 30 mg/kg, po qd for 3 weeks measured on day 19 post glucose challenge by OGTT (reference value: 29890.50 +/- 2516.45 mg/dL.min). It counts as functional, organism-based. Further details: dose 30 mg/kg, time < 2 hr.
Data set [9] concerns Mus musculus. Nature of the data set: Toxicity in diet-induced obese mouse model assessed as effect on body weight at 30 mg/kg, po qd for 3 weeks measured on day 19 up to 120 mins post glucose challenge. It counts as organism-based. As to conditions: in vivo.
Data set [10] deals with Mus musculus. Nature of the data set: Toxicity in diet-induced obese mouse model assessed as effect on food intake at 30 mg/kg, po qd for 3 weeks measured on day 19 up to 120 mins post glucose challenge. It counts as organism-based. As to conditions: in vivo.
The subject of another data set is Rattus norvegicus. The data set can be described thus: Toxicity in Sprague-Dawley rat assessed as CNS-mediated behavior at 30 mg/kg, po by measuring stereotypic activity after 15 mins measured up to 2 hrs. It counts as organism-based. The conditions noted are these: in vivo. In short, it runs like this: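 Rats given vehicle (10% PEG400 and 10% solutol) or compound orally. Stereotypic activity recorded automatically from 15 min post-dose for a total of 2 h.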

The nature of data set [11]: Ratio of drug level in diet-induced obese mouse brain to plasma at 30 mg/kg, po qd for 3 weeks measured 2 hrs post last dose on day 23. It counts as ADME, organism-based. The conditions noted are these: read-out: BPR. In short, it runs like this: as §3

pEC50: −log10 of the molar value.

Turning to `C[C@@H](NC(=O)c1nn(-c2ccc(Cl)cc2)c2c1CCCC/C2=C\c1ccc(F)cc1)c1ccccn1`, the Kp in data set [1] was found to be 0.41. Moreover, the concentration at 2 h in [2] worked out at 2470 nM. Also, the figures for the pEC50 on Cannabinoid receptor 2 and at Cannabinoid receptor 1 were below 5.00 and 7.55, respectively. Further, the Drug uptake in data set [3] was found to be 1.02 nmol/g.
The like results for `C[C@@H](NC(=O)c1nn(-c2ccc(Cl)cc2Cl)c2c1CCCC/C2=C\c1ccc(Cl)cc1)c1ccccn1` were, in that order, 0.16, 830 nM, 6.13, 8.15 and 0.13 nmol/g.
Consider `C[C@@H](NC(=O)c1nn(-c2ccc(C(F)(F)F)cc2Cl)c2c1CCCC/C2=C\c1ccc(Cl)s1)c1ccccn1`, for which, in data set [1], the Kp is 0.28. The pEC50 was below 5.00 on Cannabinoid receptor 2 and 8.10 at Cannabinoid receptor 1. The compound also registered a concentration at 4 h in data set [4] of 640 nM. Further, in data set [5], the Drug uptake stood at 0.17 nmol/g.
The matching figures for `O=C(NC1(c2ccccn2)CC1)c1nn(-c2ccc(C(F)(F)F)cc2Cl)c2c1CCC/C2=C\c1ccc(Cl)s1`: 0.14, below 5.00, 7.96, 4630 nM and 0.64 nmol/g.
Take `C[C@@H](NC(=O)c1nn(-c2ccc(Cl)cc2)c2c1CCC/C2=C\c1ccc(Cl)cc1)c1ccccn1`: the Kp in data set [1] turned out to be 0.26. The compound further registered a concentration at 2 h in [2] of 3720 nM. The values for the pEC50 at Cannabinoid receptor 2 and on Cannabinoid receptor 1 were below 5.00 and 6.90, respectively. The compound further gave a Drug uptake in data set [3] of 0.97 nmol/g.
Consider `C[C@@H](NC(=O)c1nn(-c2ccc(Cl)c(Cl)c2)c2c1CCCC/C2=C\c1ccc(F)cc1)c1ccccn1`, for which, in [1], the Kp was determined as 0.05. For the same compound, the results for the Drug uptake in data set [6] and in data set [3] were 0.25 nmol/g and 0.07 nmol/g, respectively. Also, the values for the concentration at 2 h in [7] and in [2] were 6.62 µM and 1620 nM, respectively. The AUC with Mus musculus [8] was 3.67e+06 ng·h/mL. The results for the pEC50 on Cannabinoid receptor 2 and on Cannabinoid receptor 1 were 5.70 and 7.46, respectively. In addition, the Activity result in the data set on Mus musculus [9], in the data set on Mus musculus [10] and in the data set on Rattus norvegicus was “Non-Toxic” throughout. The Kp at 2 h in [11] was 0.037.
Turning to `O=C(NC1CCN(c2ccccn2)CC1)c1nn(-c2ccc(Cl)cc2Cl)c2c1CCC/C2=C\c1ccc(Cl)cc1`, in data set [1], the Kp stood at 0.09. In addition, the results for the negative logarithm of the EC50 (pEC50) at Cannabinoid receptor 2 and at Cannabinoid receptor 1 were below 5.00 and 7.47, respectively. The same compound gave a concentration at 4 h in data set [4] of 450 nM. The Drug uptake in data set [5] was determined as 0.04 nmol/g.
The matching figures for `O=C(NC1(c2ccccn2)CC1)c1nn(-c2ccc(C(F)(F)F)cc2Cl)c2c1CCCC/C2=C\c1ccc(Cl)s1`: 0.24, below 5.00, 8.10, 1540 nM and 0.36 nmol/g.
`C[C@@H](NC(=O)c1nn(-c2ccc(Cl)cc2Cl)c2c1CCCC/C2=C\c1ccc(Cl)s1)c1ccccn1`: the Kp in data set [1] amounted to 0.15. For the same compound, the concentration at 2 h in data set [2] stood at 3630 nM. The results for the pEC50 at Cannabinoid receptor 2 and on Cannabinoid receptor 1 were 5.03 and 8.70, respectively. Besides, the Drug uptake in data set [3] worked out at 0.56 nmol/g.
In the case of `C[C@@H](NC(=O)c1nn(-c2ccc(Cl)cc2Cl)c2c1CCC/C2=C\c1ccc(Cl)cc1)c1ccccn1`, the Kp in data set [1] was found to be 0.2. The negative logarithm of the EC50 (pEC50) is 6.07 at Cannabinoid receptor 2 and 7.52 at Cannabinoid receptor 1. Further, the concentration at 4 h in data set [4] worked out at 1600 nM. Moreover, the Drug uptake in [5] is reported as 0.32 nmol/g.
Regarding `C[C@@H](NC(=O)c1nn(-c2ccc(Cl)cc2Cl)c2c1CCC/C2=C\c1ccc(Cl)s1)c1ccccn1`, the Kp in [1] is 0.08. Also, the concentration at 2 h in data set [2] is 2960 nM. In addition, the values for the pEC50 on Cannabinoid receptor 2 and at Cannabinoid receptor 1 were 5.42 and 7.46, respectively. This compound had a Drug uptake in data set [3] of 0.24 nmol/g.
As to `C[C@@H](NC(=O)c1nn(-c2ccc(C(F)(F)F)cc2Cl)c2c1CCC/C2=C\c1ccc(Cl)s1)c1ccccn1`, in data set [1], the Kp was determined as 0.11. For the same compound, the figures for the pEC50 on Cannabinoid receptor 2 and on Cannabinoid receptor 1 were below 5.00 and 7.74, respectively. For the same compound, the concentration at 4 h in data set [4] amounted to 460 nM. In data set [5], this compound showed a Drug uptake of 0.051 nmol/g.
With `O=C(NC1CCN(c2ccccn2)CC1)c1nn(-c2ccc(Cl)cc2Cl)c2c1CCC/C2=C\c1ccc(F)cc1`, in data set [1], the Kp amounted to 0.02. The concentration at 2 h in data set [2] came out at 1520 nM. Further, the pEC50 on Cannabinoid receptor 2 is below 4.96; on Cannabinoid receptor 1, 7.92. In addition, the Drug uptake in [3] turned out to be 0.035 nmol/g.
The matching figures for `C[C@@H](NC(=O)c1nn(-c2ccc(Cl)cc2Cl)c2c1CCC/C2=C\c1ccc(F)cc1)c1ccccn1`: 0.92, 1560 nM, below 5.00, 8.40 and 1.39 nmol/g.
The like results for `O=C(NC1(c2ccccn2)CC1)c1nn(-c2ccc(Cl)c(Cl)c2)c2c1CCCC/C2=C\c1ccc(F)cc1` were, in that order, 0.05, 2410 nM, 6.09, 7.89 and 0.11 nmol/g.
Consider `C[C@@H](NC(=O)c1nn(-c2ccc(Cl)cc2Cl)c2c1CCCC/C2=C\c1ccc(F)cc1)c1ccccc1`, for which the concentration at 2 h in [2] was 1290 nM; in data set [3] (C57BL/6J, brain without cerebellum, read-out: Drug uptake), below 5 ng/mL. The pEC50 was 5.25 at Cannabinoid receptor 2 and 8.22 on Cannabinoid receptor 1.
As to `C[C@@H](NC(=O)c1nn(-c2ccc(Cl)cc2)c2c1CCC/C2=C\c1ccc(Cl)cn1)c1ccccn1`, the Kp in data set [1] turned out to be 0.65. For the same compound, the concentration at 2 h in data set [2] was found to be 2930 nM. Besides, the pEC50 is below 5.00 at Cannabinoid receptor 2 and 7.66 on Cannabinoid receptor 1. Also, the Drug uptake in data set [3] came to 1.91 nmol/g.
The like results for `O=C(NC1CCN(c2ccccn2)CC1)c1nn(-c2ccc(Cl)cc2Cl)c2c1CCCC/C2=C\c1ccc(F)cc1` were, in that order, 0.03, 2030 nM, below 5.00, 7.55 and 0.05 nmol/g.
The like results for `C[C@@H](NC(=O)c1nn(-c2ccc(Cl)cc2Cl)c2c1CCCC/C2=C\c1ccc(Cl)cn1)c1ccccn1` were, in that order, 0.48, 380 nM, 6.25, 8.40 and 0.16 nmol/g.
For `C[C@@H](NC(=O)c1nn(-c2ccc(Cl)c(Cl)c2)c2c1CCC/C2=C\c1ccc(Cl)s1)c1ccccn1`, the Kp in data set [1] came to 0.03. The pEC50 on Cannabinoid receptor 2 was below 5.00; on Cannabinoid receptor 1 it was 7.43. In data set [4], this compound returned a concentration at 4 h of 3180 nM. This compound gave a Drug uptake in data set [5] of 0.1 nmol/g.
Consider `C[C@@H](NC(=O)c1nn(-c2ccc(Cl)c(Cl)c2)c2c1CCCC/C2=C\c1ccc(C(F)(F)F)cc1)c1ccccn1`, for which the Kp in data set [1] was determined as 0.01. In [2], this compound gave a concentration at 2 h of 4760 nM. Also, the values for the pEC50 on Cannabinoid receptor 2 and at Cannabinoid receptor 1 were below 5.00 and 7.25, respectively. This compound also gave a Drug uptake in data set [3] of 0.05 nmol/g.
`O=C(NC1(c2ccccn2)CC1)c1nn(-c2ccc(Cl)cc2)c2c1CCC/C2=C\c1ccc(Cl)cc1`: the Kp in [1] stood at 0.82. The pEC50 is 5.79 at Cannabinoid receptor 2 and 8.15 on Cannabinoid receptor 1. Moreover, the concentration at 4 h in [4] was found to be 1610 nM. The compound further came in with a Drug uptake in data set [5] of 1.28 nmol/g.
In the case of `C[C@@H](NC(=O)c1nn(-c2ccc(Cl)c(Cl)c2)c2c1CCCC/C2=C\c1ccc(Cl)cc1)c1ccccn1`, in [1], the Kp was 0.02. Besides, the concentration at 2 h in [2] was determined as 2400 nM. The negative-log EC50 (pEC50) at Cannabinoid receptor 2 was below 5.00; on Cannabinoid receptor 1, 7.43. Further, in [3], the Drug uptake worked out at 0.05 nmol/g.

As a reminder, the pEC50 is the EC50 on a negative log10 scale, so that one unit is a factor of ten.
